# Results of several laboratories.
# Lines come from different studies, so protocols differ.
# Matrix: plasma
SMILES,host,route,dose,setting,Cmax
C=CC(=O)NC1CCN(c2ncc3ncnc(Nc4ccc(Oc5ccc6c(c5)ncn6C)c(C)c4)c3n2)CC1,male human,intravenous,100 µg,"single dose, healthy volunteers",0.583 nM
COc1ccc(-c2c(Nc3ccccn3)[nH]c3c(C4=CCCCC4)c(-c4ccccc4)nn3c2=O)cc1,human,oral,200 mg once daily,"multiple doses, patients",5720 ng/mL
CC(=O)N(C)[C@H]1CCN(C(=O)c2cnc3c(c2)C[C@](C)(c2ccc(F)cc2)N3)C1,male human,oral,30 mg,"multiple doses, once daily, steady state",797 nM
O=C(COc1ccc(Cl)cc1)NC12CC(c3nnc([C@H]4C[C@@H](OC(F)(F)F)C4)o3)(C1)C2,human,oral,260 mg,"multiple doses, once daily, steady state, healthy volunteers",18600 nM
CC(C)n1c(C2CCNCC2)nc2c([N+](=O)[O-])c(Br)c(Br)cc21,human,oral,25 mg,patients,8.77 ng/mL
COc1ccc2c(c1)CN(C(=O)CCN1CCC(Cc3ccccc3)CC1)CC[S@@+]2[O-],male human,intravenous,0.01 mg/kg,healthy volunteers,21.9 ng/mL
OC[C@H]1O[C@@H](c2cc(Cc3ccc(C4CC4)cc3)c(Cl)c3c2CCO3)[C@H](O)[C@@H](O)[C@@H]1O,human,oral,0.3 mg,"single dose, fasted",4.5 ng/mL
N#Cc1cccc(-c2ccc3ncc(-c4cc(F)cc(F)c4)c(N4CCC(N)CC4)c3c2)c1O,male human,oral,20 mg,single dose,162 ng/mL
Cc1cc(-c2nccc3c2ccn3CC(=O)Nc2ccc(-c3cnccn3)cn2)ccn1,human,oral,7 mg,single dose,57.4 nM
